The record followed here is PubChem BioAssay AID743061 (The Scripps Research Institute Molecular Screening Center, 2013).

The inhibition is the relative decrease from the control value, in per cent.

This experiment has as its target Methionine--tRNA ligase, mitochondrial (Homo sapiens) (UniProt Q96GW9). The experiment is described as follows: human mtMetRS tRNA charging inhibition – biochemical, radioactivity, round 1, selectivity assay for T. brucei MetRS inhibitor project, late-stage follow-up (AID 743061).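 Note: 0% = DMSO with full reaction and 100% = DMSO wells lacking tRNA.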 Conditions: recombinant human mtMetRS, [3H]Met tRNA charging, at 10 µM, stronger effect = higher value. In outline:
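System: recombinant human mitochondrial methionyl-tRNA synthetase (MetRS); Buffer or medium: pH 8.0 reaction buffer containing 2.5 mM ATP; Controls: high DMSO, low without tRNA; Reagent: [3H]Met 240 nM plus bulk E. coli tRNA; Schedule: 15 min preincubation, 1 h reaction, room temperature; Measured by: scintillation counts of TCA-precipitated charged tRNA on filters.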
As for `COCCc1nc2ccc(C(=O)NCCc3nc4ccc(OC)cc4[nH]3)cc2o1`, the inhibition was determined as 0.45%.

`CN(Cc1cc(Cl)cc(Cl)c1)[C@H]1C[C@H]2c3[nH]c4ccccc4c3CCN2C(=O)[C@H]1CO`: the inhibition was 80.3%. To `CC(C)(C)[C@H]1C=C(C(=O)NCc2nc3ccccc3[nH]2)O[C@@H](OCc2ccc(CO)cc2)C1` belongs 10.3%; to `CCc1ccc2c(c1)c1nnc(SCC(=O)Nc3ccc4c(c3)OCO4)nc1n2C`, 5.87%; to `C[C@H](O)[C@@H]1C(=O)N2CCc3c([nH]c4ccccc34)[C@@H]2C[C@@H]1N(C)Cc1ccc2c(c1)OCO2`, 24.8%.

On to `CCO[C@H]1OC(C(=O)NCc2nc3ccccc3[nH]2)=C[C@@H](c2ccc(Br)cc2)[C@@H]1CCCO`, for which the inhibition was 11.7%.

For the compound `Clc1ccc(OCCSCc2nc3ccccc3[nH]2)cc1`, the inhibition was -5.52%. On to `O=C(NCCc1nc2ccccc2[nH]1)c1ccc(Cl)cc1`, for which the inhibition turned out to be 7.1%. Turning to `O=C(NCc1nc2ccccc2[nH]1)C1=C[C@@H](c2csc3ccccc23)C[C@@H](OCCCCO)O1`, the inhibition turned out to be 6.67%. On to `O=C(NCc1nc2ccccc2[nH]1)C1=C[C@@H](c2ccc(Br)cc2)C[C@@H](OCc2ccc(CO)cc2)O1`, for which the inhibition was determined as 16.7%.

As for `O=C(Cn1cc(C(=O)C(=O)N2CCCC2)c2ccccc21)Nc1ccccc1`, the inhibition was -0.86%.

`O=C1CC(N(CCc2ccccc2)C(=S)Nc2ccccc2)C(=O)N1c1ccc(Br)cc1` (centres undefined): the inhibition came out at 25.6%. Turning to `CC(C)c1nc2ccc(C(=O)N(C)CCc3nc4ccc(F)cc4[nH]3)cc2o1`, the inhibition turned out to be 0.38%.

Turning to `CCCCCCCCCC1NC(C(=O)O)Cc2c1[nH]c1ccccc21` (centres undefined), the inhibition was determined as 9.9%. In the case of `COc1cccc(NC(=O)C2CC(=O)n3c(nc4ccccc43)N2)c1` (centres undefined), the inhibition was found to be 9.79%. To `Clc1ccc(-c2nnc(SCc3nc4ccccc4[nH]3)o2)c(Cl)c1` belongs 41.9%; to `Cc1ccc(C(=O)NCCc2nc3ccccc3[nH]2)cc1[N+](=O)[O-]`, 7.36%; to `O=C(NCc1nc2ccccc2[nH]1)C1=C[C@H](c2ccc(Br)cc2)C[C@H](OCCCCO)O1`, -2.4%. As to `CN(CC(=O)Nc1ccc(Cl)cc1)C(=O)c1ccc(-n2cncn2)c([N+](=O)[O-])c1`, the inhibition is -19.1%.
